Series [1] concerns Human betaherpesvirus 5. Put plainly: Antiviral activity against HCMV Towne infected in human HFF cells assessed as reduction in viral DNA yields in the supernatant at 1.5 uM treated with compound following viral infection at MOI of 0.1 PFU/cell by US17 real time PCR analysis. It is filed as functional, organism-based. Conditions: strain Towne. In a few lines: (§1)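 At set time points supernatants were harvested and cells lysed for DNA. Cell-associated viral DNA and supernatant viral DNA quantified by real-time PCR targeting a 151-bp conserved US17 region.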
In general terms: In qPCR the cycle at which signal appears reflects the starting amount.

Series [2] deals with Human betaherpesvirus 5. The series is described as follows: Antiviral activity against HCMV TB40 infected in human HFF cells assessed as reduction in plaque formation treated with compound following viral infection and incubated for 8 to 10 days by crystal violet staining based assay. It counts as functional, organism-based. Particulars: Human betaherpesvirus 5, TB40, HFF.

Series [3] has as its system Human betaherpesvirus 5. Put plainly: Antiviral activity againstpp28-luciferase expressing HCMV Towne infected in human HFF cells assessed as reduction in viral replication treated with compound following viral infection at MOI of 1 PFU/cells measured after 3 days in presence of GCV by luciferase reporter gene assay. It is filed as functional, organism-based. Particulars: Human betaherpesvirus 5, strain Towne, 72 h. In a few lines:
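HFFs in 96-well plates were infected with pp28-luciferase Towne HCMV, in which luciferase is driven by the UL99 late promoter, at MOI 1. A dose-response of each drug alone gave its EC₅₀. Combinations started at twice each EC₅₀ in DMEM with 4% FBS, followed by two-fold serial dilutions, and were added after infection. Luciferase was read in cell lysates at 72 hpi. The Bliss ratio is observed over expected inhibition.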
(In general: Reporter assays use an easily measured gene product as a stand-in for the process of interest.)

A further series concerns Human alphaherpesvirus 1. Put plainly: Antiviral activity against HSV 1 infected in African green monkey Vero cells assessed as reduction in plaque formation incubated for 36 hrs by crystal violet staining based assay. It counts as functional, organism-based. Conditions: vero. In a few lines: (§2)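 Plaque reduction in Vero cells: virus adsorbed 60 min, then compound added in a carboxymethylcellulose overlay. Plaques counted after 36 h by crystal violet staining.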

A further series deals with HFF. The series is described as follows: Cytotoxicity against human HFF cells assessed as reduction in cell viability incubated for 72 hrs or 10 days by MTT assay. It counts as cell-based. In a few lines:
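MTT assay on uninfected cells exposed to compound for 72 h or 8–10 days, matching the antiviral assay durations. MTT (5 mg/mL stock in PBS) added, then 2–3 h at 37 °C. Formazan absorbance read at 560 nm.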
In general terms: Tetrazolium assays rely on reduction of a dye to a coloured formazan, in cell work by metabolically active cells.

Series [4] concerns Human betaherpesvirus 5. The series is described as follows: Antiviral activity against HCMV Towne infected in human HFF cells assessed as reduction in plaque formation treated with compound following viral infection and incubated for 8 to 10 days by crystal violet staining based assay. Particulars: Human betaherpesvirus 5, strain Towne. It is filed as functional, organism-based.

For series [5], the system named is Human betaherpesvirus 5. Put plainly: Inhibition of viral protein expression in HCMV Towne infected in human HFF cells assessed as reduction in pp65 expression at 0.1 to 10 uM treated with compound following viral infection at MOI of 1 PFU/cell measured at 72 hrs post infection by Western blot analysis. Conditions: strain Towne. It counts as functional, organism-based. In a few lines:
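Lysates taken at 72 hpi, equal protein run on SDS-PAGE and transferred to PVDF. Immunoblot for viral proteins (IE1/2, UL84, UL44, pp65) with β-actin as loading reference, chemiluminescent detection.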

The test system of the next series is Human gammaherpesvirus 4. Put plainly: Antiviral activity against EBV infected in human AKATA cells assessed as reduction in IgG-induced lytic virus replication measured at 48 hrs post-lytic induction by qRT-PCR analysis. It is filed as functional, organism-based. Particulars: human gammaherpesvirus 4, 48 h; read-out: EC50.
The nature of series [6]: Antiviral activity against Mouse Cytomegalovirus Smith (ATCC VR-1399) infected in mouse MEF cells assessed as reduction in plaque formation measured after 3 days by crystal violet staining based assay. It counts as functional, cell-based, Murine cytomegalovirus (strain Smith). In a few lines: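 Plaque reduction with MCMV Smith in mouse embryonic fibroblasts, with compound in a carboxymethylcellulose overlay. Assay ended at 3 days and plaques counted after crystal violet staining.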

Series [7] concerns Human betaherpesvirus 5. Put plainly: Antiviral activity against HCMV Towne infected in human HFF cells assessed as reduction in viral DNA replication at 1.5 uM treated with compound following viral infection at MOI of 0.1 PFU/cell by US17 real time PCR analysis. It is filed as functional, organism-based. Particulars: strain Towne. In a few lines:
as §1

For series [8], the system named is Human betaherpesvirus 5. The series is described as follows: Inhibition of viral protein expression in HCMV Towne infected in human HFF cells assessed as reduction in IE2 expression at 0.1 to 10 uM treated with compound following viral infection at MOI of 1 PFU/cell measured at 72 hrs post infection by Western blot analysis. Conditions: strain Towne. It is filed as functional, organism-based. In a few lines:
(§3)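 HFFs infected with HCMV Towne (MOI 1), then treated with compound. Lysates taken at 72 hpi, equal protein loaded on 8–10% Tris-glycine SDS-PAGE and transferred to PVDF. Primary antibodies overnight at 4 °C, HRP secondary, chemiluminescent detection; β-actin as loading control.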

The subject of series [9] is Human betaherpesvirus 5. Put plainly: Antiviral activity against pp28-luciferase harboring UL97 C607Y mutant expressing GCV-resistant HCMV Towne infected in human HFF cells assessed as reduction in viral replication at 0.5 to 3 uM treated with compound following viral infection at MOI of 0.1 PFU/cell and measured at 72 hrs post infection by luciferase reporter gene assay. Particulars: strain Towne. It is filed as functional, organism-based. In a few lines: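 HFFs infected with GCV-resistant pp28-luciferase Towne (MOI 0.1), then treated with a compound dilution series. Luciferase, driven by the UL99 late promoter, read in cell lysates at 72 hpi. Data are mean ± SD of triplicates from a single experiment.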

Series [10] deals with Human betaherpesvirus 5. The series is described as follows: Inhibition of viral protein expression in HCMV Towne infected in human HFF cells assessed as reduction in UL44 expression at 0.1 to 10 uM treated with compound following viral infection at MOI of 1 PFU/cell measured at 72 hrs post infection by Western blot analysis. It is filed as functional, organism-based. Conditions: strain Towne. In a few lines:
as §3

In series [11] the test system is Human betaherpesvirus 5. The series is described as follows: Antiviral activity against GCV-resistant HCMV Towne infected in human HFF cells assessed as reduction in plaque formation treated with compound following viral infection and incubated for 8 to 10 days by crystal violet staining based assay. It is filed as functional, organism-based. Particulars: Human betaherpesvirus 5, strain Towne.

The subject of another series is Human alphaherpesvirus 2. Put plainly: Antiviral activity against HSV 2 infected in African green monkey Vero cells assessed as reduction in plaque formation incubated for 36 hrs by crystal violet staining based assay. It counts as functional, organism-based. In a few lines: as §2
The test system of series [12] is Human betaherpesvirus 5. The series is described as follows: Inhibition of viral protein expression in HCMV Towne infected in human HFF cells assessed as reduction in IE1 expression at 0.1 to 10 uM treated with compound following viral infection at MOI of 1 PFU/cell measured at 72 hrs post infection by Western blot analysis. Particulars: strain Towne. It counts as functional, organism-based. In a few lines:
as §3

Series [13] deals with Human betaherpesvirus 5. The series is described as follows: Inhibition of viral protein expression in HCMV Towne infected in human HFF cells assessed as reduction in UL84 expression at 0.1 to 10 uM treated with compound following viral infection at MOI of 1 PFU/cell measured at 72 hrs post infection by Western blot analysis. It counts as functional, organism-based. Particulars: strain Towne. In a few lines: as §3

For series [14], the system named is Human betaherpesvirus 5. Put plainly: Antiviral activity against HCMV TB40 infected in human HFF cells assessed as reduction in plaque formation at 0.1 to 3 uM treated with compound following viral infection at […] measured after 8 days by crystal violet staining analysis. It is filed as functional, organism-based. In a few lines:
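HFFs (2 × 10⁵/well) infected with HCMV TB40 at about 100 plaques/well for 90 min. Inoculum removed, then DMEM with 0.5% CMC, 4% FBS and compound added. Incubated at 37 °C; plaques stained with crystal violet and counted at 8 dpi. Experiment repeated three times; one representative shown.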

Series [15] relates to Human betaherpesvirus 5. The series is described as follows: Antiviral activity against HCMV Towne infected in human HFF cells assessed as reduction in plaque formation treated with compound following viral infection at MOI of 1 PFU/cell and measured at 10 days post-infection in presence of letermovir by crystal violet staining based assay. It is filed as functional, organism-based. Particulars: Human betaherpesvirus 5, strain Towne, 240 h.

In series [16] the test system is Human betaherpesvirus 5. Put plainly: Antiviral activity against pp28-luciferase expressing HCMV Towne infected in human HFF cells assessed as reduction in viral replication treated with compound immediately after viral infection at MOI of 1 PFU/cell followed by compound washout after 6 hrs and measured after 3 days by luciferase reporter gene assay. It is filed as functional. Conditions: strain Towne. In a few lines:
(§4)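 Time-of-addition in HFFs infected with HCMV Towne (MOI 1). Add-on: compound added at 0, 6, 24 or 48 hpi. Removal: compound added right after infection and washed out after 0, 6, 24 or 48 h. Luciferase read at 72 hpi.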

The subject of series [17] is Human betaherpesvirus 5. The series is described as follows: Antiviral activity against pp28-luciferase expressing HCMV Towne infected in human HFF cells assessed as reduction in viral replication treated with compound at 24 hrs post viral infection at MOI of 1 PFU/cell and measured after 3 days by luciferase reporter gene assay. Conditions: strain Towne. It is filed as functional, organism-based. In a few lines: as §4

In series [18] the test system is Human betaherpesvirus 5. The series is described as follows: Antiviral activity against HCMV Towne infected in human HFF cells assessed as reduction in viral DNA replication at 5 uM treated with compound following viral infection at MOI of 0.1 PFU/cell by US17 real time PCR analysis. It is filed as functional, organism-based. Particulars: strain Towne. In a few lines:
as §1

Series [19] relates to Human betaherpesvirus 5. Put plainly: Antiviral activity against HCMV Towne infected in human HFF cells assessed as reduction in viral DNA yields in the supernatant at 5 uM treated with compound following viral infection at MOI of 0.1 PFU/cell by US17 real time PCR analysis. Particulars: strain Towne. It counts as functional, organism-based. In a few lines: as §1
Series [20] has as its system Human betaherpesvirus 5. The series is described as follows: Antiviral activity against HCMV Towne infected in human HFF cells assessed as reduction in viral entry into host cell by measuring nuclear localization of pp65 at 5 uM treated with compound for 24 hrs followed by viral infection at MOI of 0.01 to 1 PFU/cell measured at 2 hrs post infection by immunofluorescence microscopy. It is filed as functional, organism-based. Conditions: strain Towne. In a few lines: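 HFFs on chamber slides pretreated 24 h with compound diluted in serum-free medium, then infected with HCMV Towne for 2 h. Heparin 30 μM as positive entry-block control. Cells methanol-fixed, then stained with anti-pp65 (1:50) and rhodamine anti-mouse IgG, with DAPI. Nuclear pp65 viewed by fluorescence microscopy at 40x; repeated three times.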

The results in this text go back to ChEMBL document CHEMBL4354867, “Validation and Characterization of Five Distinct Novel Inhibitors of Human Cytomegalovirus” (J Med Chem, 2020).

Broadly, the EC50 is the concentration that produces a half-maximal response. In general, CC50 refers to the concentration that lowers cell viability or growth by half.

Active and inactive are the calls of the source. No cut-off for these calls is given here.

Take `Nc1c(S(=O)(=O)c2cccs2)c2nc3ccccc3nc2n1Cc1ccccc1`: the outcome with Human betaherpesvirus 5 [1], in the series on Human betaherpesvirus 5 [7], in the series on Human betaherpesvirus 5 [9], in the series with Human betaherpesvirus 5 [14] and in the series with Human betaherpesvirus 5 [16] was Active. For the same compound, the half-maximal effective concentration (EC50) is 330 nM in the series with Human betaherpesvirus 5 [2]; 570 nM with Human betaherpesvirus 5 [3]; “Not Active” in the series on Human alphaherpesvirus 1; 390 nM in the series on Human betaherpesvirus 5 [4]; > 10000 nM with Human gammaherpesvirus 4; “Not Active” in series [6] (mef). Moreover, the EC50 in the series with Human betaherpesvirus 5 [11] is 260 nM; with Human alphaherpesvirus 2 (vero), “Not Active”; in the series with Human betaherpesvirus 5 [15], 130 nM. The CC50 in the series with HFF is > 250000 nM. The inhibition result in the series on Human betaherpesvirus 5 [5], with Human betaherpesvirus 5 [8], with Human betaherpesvirus 5 [10], in the series on Human betaherpesvirus 5 [12] and in the series with Human betaherpesvirus 5 [13] was “Active” each time. Further, the result in the series on Human betaherpesvirus 5 [17] was inactive.
As for `Nc1nc2c(ncn2COC(CO)CO)c(=O)[nH]1` [GANCICLOVIR], the EC50 in the series on Human gammaherpesvirus 4 was found to be 5200 nM; in series [6] (Murid betaherpesvirus 1, ATCC VR-1399, MEF, 72 h, read-out: EC50), 960 nM; with Human alphaherpesvirus 2 (Human alphaherpesvirus 2, Vero, 36 h, read-out: EC50) it was 580 nM. In addition, the result with Human betaherpesvirus 5 [18], with Human betaherpesvirus 5 [19] and in the series on Human betaherpesvirus 5 [16] was Active. Besides, the result in the series with Human betaherpesvirus 5 [20] and with Human betaherpesvirus 5 [17] was inactive.
